PREPL inhibitor: PREPL enzyme inhibitors, primary screen, biochemical, fluorescence polarization; Prolyl endopeptidase-like (Homo sapiens), Q4J6C6; recombinant PREPL, fluorescence polarization activity-based probe; inhibition, % at 5.96 µM; 0.68% of 320,000 active; AID 2751, 2010
proCasp7 act: procaspase-7 activators, primary screen, counter-screen for procaspase-3 activator project, biochemical, absorbance, HTS, human. Caspase-7 (Homo sapiens), P55210. recombinant procaspase-7, Ac-DEVD-pNA absorbance 405 nm; D23A/D198A/D206A triple mutant, cannot self-cleave; scale: DMSO 0, 5 µM enzyme 100. activation, % at 8.5 µM. 0.093% of 330,000 active. AID 463210, 2010;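 active means percent activation above the screen-wide mean plus 3 SD, cut at about 25% in these data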
Target sequence (P55210 whole entry D23A/D198A/D206A): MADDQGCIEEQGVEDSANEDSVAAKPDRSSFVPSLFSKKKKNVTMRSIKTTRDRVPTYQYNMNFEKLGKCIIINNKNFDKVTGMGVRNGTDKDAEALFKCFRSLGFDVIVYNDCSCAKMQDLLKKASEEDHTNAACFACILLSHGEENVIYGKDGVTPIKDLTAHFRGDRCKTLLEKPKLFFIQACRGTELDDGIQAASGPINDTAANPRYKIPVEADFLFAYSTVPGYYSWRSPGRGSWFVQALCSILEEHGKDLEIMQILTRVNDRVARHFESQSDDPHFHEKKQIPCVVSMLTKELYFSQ
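Replicates: singlicate. Assay system: Procaspase-7 triple mutant (PC-7 D3A). Signal: 405 nm absorbance of p-nitroaniline. Times: 1 h preincubation, 2 h reaction. Buffer or medium: Zinc-free HEPES pH 7.4 with 300 mM NaCl, 0.01% Triton X-100. Also added: DEVD-pNA substrate. Benchmarks: DMSO wells as 0%, DMSO with 5 µM added PC-7 as 100%.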
procasp3 activ: activators of human procaspase-3 D3A mutant, primary screen, biochemical, absorbance, PC-3 D3A mutant, single concentration. AID 463141, 2010. 0.11% of 330,000 active. recombinant procaspase-3 D3A, Ac-DEVD-pNA absorbance 405 nm. activation, % at 8.5 µM. Caspase-3 (Homo sapiens), P42574;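 active means activation above the mean of all tested compounds plus 3 SD, cut at about 21% in these data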
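Compound: 8.5 µM single point, 0.8% DMSO / Material: Autoprocessing-dead procaspase-3 D3A mutant enzyme / Timing: 1 h preincubation plus 2 h reaction at 25 °C / Medium: Zinc-free HEPES/NaCl buffer with 0.01% Triton X-100 at pH 7.4 / Technique: 405 nm absorbance of p-nitroaniline, reads at 0 and 120 min / Repeats: one well per compound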
LYPLA1 inh: LYPLA1 inhibitors, primary screen, counter-screen for PME1 inhibitor project, biochemical, fluorescence polarization, FP-Rh probe ABPP; Acyl-protein thioesterase 1 (Homo sapiens), O75608; recombinant LYPLA1; inhibition, % at 5.9 µM; 0.16% of 320,000 active;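 active means inhibition above the mean of all tested compounds plus 3 SD, set per campaign, cut at about 14% in these data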;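 further: inhibitors block serine hydrolase probe labeling of LYPLA1 so polarization falls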
Target sequence (O75608 whole entry, looked up): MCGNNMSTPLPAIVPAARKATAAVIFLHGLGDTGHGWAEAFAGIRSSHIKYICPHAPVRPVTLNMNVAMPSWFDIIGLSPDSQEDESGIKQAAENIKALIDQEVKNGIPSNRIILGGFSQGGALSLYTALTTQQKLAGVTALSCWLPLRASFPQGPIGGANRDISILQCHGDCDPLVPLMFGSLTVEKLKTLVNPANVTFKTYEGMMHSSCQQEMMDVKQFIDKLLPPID
LYPLA2 counter: LYPLA2 inhibitors, primary screen, counter-screen for PME1 inhibitor project, biochemical, fluorescence polarization, FP-Rh probe ABPP; Acyl-protein thioesterase 2 (Homo sapiens), O95372; recombinant LYPLA2; inhibition, % at 5.9 µM; 0.38% of 320,000 active;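 active means inhibition above the screen-wide mean plus 3 SD, limit set per campaign, cut at about 26% in these data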
PREPL confirm: human PREPL enzyme inhibitors, confirmation, biochemical, fluorescence polarization; shares compounds with PREPL inhibitor; recombinant PREPL, fluorescence polarization activity probe; inhibition, % at 5.96 µM; 67% of 2,000 active; AID 2803, 2010
Large screens that a line does not name were inactive (follow-up assays come after a bar, where shown). This is a sample that favours compounds with a hit; in the whole collection about 1% have one here. Unless noted, no stated cut-off is given here; in the data, active means inhibition above about 43%; inactive means the rest.

CCN1/C(=C/c2cccc[n+]2C)Sc2ccc(OC)cc21	PREPL inhibitor 47.7 | PREPL confirm 46.1
CCC(CN(C)C)Oc1cc(NCc2ccccc2)c2ncn(C(C)C)c2c1 (stereo not given)	PREPL inhibitor 63 (no result: LYPLA1 inh, LYPLA2 counter) | PREPL confirm 51
CC(C)N(C(=O)[C@H]1C[C@H](CC(=O)NCCN2CCOCC2)C(=O)N2CCc3c([nH]c4ccc(Cl)cc34)[C@]12C)C(C)C	none (no result: PREPL inhibitor, LYPLA1 inh, LYPLA2 counter)
COc1cccc(C2=CC(c3ccccc3)n3ncnc3N2)c1 (stereo not given)	none
COc1ccc(-c2csc(Cc3nnc(N4CCOCC4)n3-c3ccccc3)n2)cc1OC	none
COc1cc(NC(=O)CN2CCN(Cc3ccc4c(c3)OCO4)CC2)cc(OC)c1	none
COc1ccc(C2CC(C(F)(F)F)n3nc(C(=O)Nc4ccc5c(c4)OCO5)cc3N2)cc1 (stereo not given)	PREPL inhibitor 49.0 | PREPL confirm inactive
CCOC(=O)N1CCN(C(=O)c2ccc(CS(=O)Cc3ccc(C)cc3)o2)CC1 (stereo not given)	none
COc1ccc(CNCc2c(C(=O)N(C)C)nc3ccc(Cl)cn23)c(OC)c1	none
COc1cc(-c2nc3c[n+](CC(=O)c4ccccc4)ccc3n2C)cc(OC)c1OC	PREPL inhibitor 53 | PREPL confirm inactive
Cc1ccc(C)c(N(Cc2ccccc2F)S(C)(=O)=O)c1	none
COc1ccccc1C(=O)Nc1ccc2c(c1)C(=O)NC2=O	none
CCOc1ccc(C(=O)NC(=S)Nc2ccc(N3CCCCC3)cc2)cc1[N+](=O)[O-]	none
Cc1ccc(OCC(=O)Nc2ccc(N3CCN(C(=O)c4ccco4)CC3)cc2)cc1C	PREPL inhibitor 52 | PREPL confirm 57
CC(C)(C)N(Cc1ccccc1)C(=O)COC(=O)c1ccc(N2CCCC2=O)cc1	none (no result: LYPLA1 inh, LYPLA2 counter)
OC1CCN(c2c3c(nc4cc(-c5cccc(F)c5)nn24)CCCC3)CC1	PREPL inhibitor 44.1 | PREPL confirm inactive
CC(=O)Nc1ccc(S(=O)(=O)NC2=C(N3CCN(c4ccc(F)cc4)CC3)C(=O)c3ccccc3C2=O)cc1	PREPL inhibitor 58.6 | PREPL confirm 73.5
CC12CCC(=O)N1C(C(=O)N1CCN(c3ccc([N+](=O)[O-])cc3)CC1)CS2 (stereo not given)	PREPL inhibitor 46.7 (no result: LYPLA1 inh, LYPLA2 counter) | PREPL confirm inactive
O=C(NC(=S)Nc1ccc(N2CCN(C(=O)c3ccccc3)CC2)cc1)c1cccs1	PREPL inhibitor 51.3 | PREPL confirm inactive
CC1CCCCN1Cc1c(O)ccc2c(=O)c(-c3nc4ccccc4s3)c(N)oc12 (stereo not given)	PREPL inhibitor 51.4 | PREPL confirm 50.7
CC12CCC(c3c(CO)nn(-c4ccccc4)c31)C2(C)C (stereo not given)	none
Cc1ccc(NC(=O)c2ccc3c(c2)N(CC(=O)N2CCCCC2)C(=O)C(C)(C)O3)cc1	PREPL inhibitor 48.5 | PREPL confirm inactive
CC(C)(C)NC(=O)CSC(=Nc1cccc(F)c1)NC#N	PREPL inhibitor 64.3 | PREPL confirm inactive
CCN1/C(=C/c2ccc3ccccc3[n+]2CC)C=Cc2ccccc21	PREPL inhibitor 46.8 | PREPL confirm 49.3
O=C(Nc1cccc(C(=O)N2CCOCC2)c1)c1ncn[nH]1	none
COc1cc(CNc2ccc(N3CCN(C(C)=O)CC3)cc2)ccc1OCc1ccc(F)cc1	PREPL inhibitor 45.1 | PREPL confirm inactive
COc1ccc(C(=O)NCc2nnc(SCC(=O)N3CCCCCC3)o2)cc1OC	none
COc1ccc(Cc2nc(=S)[nH][nH]2)cc1Br	none
O=C(CSc1nnc(-c2ccncc2)o1)Nc1cc(Cl)ccc1C(=O)O	none (no result: LYPLA1 inh, LYPLA2 counter)
CC1CC(=O)c2c(cc3c(-c4c(O)cc(O)c5c(O)c6c(cc45)OC(C)CC6=O)c(O)cc(O)c3c2O)O1 (stereo not given)	PREPL inhibitor 77.2 | PREPL confirm inactive
CCOC(=O)c1ccc(NC(=O)NCc2ccccc2OC)cc1	none
C=CCn1c(SCc2c(C(=O)OC)sc(N)c2C(=O)OC)nnc1-c1ccc(Br)cc1	none
CCN1CCN(S(=O)(=O)c2ccc(Cl)c(C(=O)N(C)Cc3cccc(Cl)c3Cl)c2)CC1	PREPL inhibitor 55.2 | PREPL confirm inactive
COc1ccc(Oc2nc(C(F)(F)F)nc3ccccc23)cc1	none
Nc1c(N2CCN(c3ccccc3)CC2)c2ccccc2oc1=O	PREPL inhibitor 50.5 | PREPL confirm inactive
Cc1ccc(NS(=O)(=O)c2cc3c4c(cccc4c2)C(=O)NC3=O)cc1C	PREPL inhibitor 45 | PREPL confirm inactive
O=C(NCCc1c[nH]c2ccccc12)C(=O)NCC(c1cccnc1)N1CCN(c2ccccc2)CC1 (stereo not given)	PREPL inhibitor 52.1 | PREPL confirm 46.1
CC1CCCN(c2cc(N(C)CCO)c([N+](=O)[O-])c3nonc23)C1 (stereo not given)	none
COc1ccc(C2c3ccc4ccccc4c3Oc3ncn(CCCN(C)C)c(=N)c32)cc1 (stereo not given)	PREPL inhibitor 45 | PREPL confirm inactive
O=[N+]([O-])c1ccc(Sc2cccc3cccnc23)c([N+](=O)[O-])c1	none
CCC(=O)c1ccc2c(c1)N(CCCN(C)C)c1ccccc1S2	PREPL inhibitor 64 | PREPL confirm 55
Cc1cc2n(n1)C(c1ccccc1)Nc1ccccc1-2 (stereo not given)	none
CCOc1ccc(Nc2c3ccccc3nc3ccccc23)cc1	PREPL inhibitor 56 | PREPL confirm 60
Cc1cccc(OCC(=O)Nc2ccc(N3CCN(C(=O)c4ccccc4)CC3)cc2)c1C	PREPL inhibitor 53.0 | PREPL confirm 54.4
CCc1ccc(OCC(=O)Nc2ccc(N3CCN(C(=O)c4ccccc4)CC3)cc2)cc1	PREPL inhibitor 58.1 | PREPL confirm 56.4
CCOc1cccc(-c2c(C(=O)N/N=C/c3ccc(C)s3)nnn2-c2nonc2N)c1	none
O=C(Cc1cccs1)N1CCC(c2nc3c(nnn3Cc3ccccc3Cl)c(=O)[nH]2)CC1	none
CCOC(=O)c1cnc(SCC(=O)Nc2cc(C(F)(F)F)ccc2N2CCOCC2)nc1N	none
CCN(CC)c1ccc(-n2cc3c(=O)n(C)c(=O)n(C)c3c2)cc1	PREPL inhibitor 49 | PREPL confirm 48
N#CCC(=O)Nc1ncn(Cc2ccccc2Cl)n1	PREPL inhibitor 54.5 | PREPL confirm inactive
COc1ccc2cc1Oc1ccc(cc1)CC1c3c(cc(OC)c4c3Oc3cc5c(cc3O4)CCNC5C2)CCN1C (stereo not given)	PREPL inhibitor 51 | PREPL confirm 52
CN(C)CCCN1c2ccccc2Sc2ccccc21	none
CCCC(=O)O/N=C(\c1ccccc1)c1ccncc1	none

Source: PubChem (The Scripps Research Institute Molecular Screening Center)
